Data reported in ChEMBL document CHEMBL1122118, “Novel opiates and antagonists. 4. 7-Alkanoylhydromorphones” (1982).
Active and inactive are the calls of the source. The rule behind the calls is not given here.

Legend:
Rattus norvegicus [1] = species on record: Rattus norvegicus; experiment: Antagonistic activity was measured by Rat tail-flick morphine antagonist procedure; format: functional
Method in brief: (§1)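 Rat tail-flick test: the compound's ability to block analgesia from a fixed challenge dose of morphine was scored across a dose-response.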

Mus musculus [2] = species on record: Mus musculus; experiment: Agonistic activity by mouse acetic acid writhing test.; format: functional
Mus musculus [3] = experiment: Agonistic activity was measured by Mouse acetic acid writhing test; IA is Inactive at highest dose tested (10 mg/Kg); format: functional, organism-based
Rattus norvegicus [4] = experiment: Antagonistic activity was measured by Rat tail-flick morphine antagonist procedure; IA is Inactive at highest dose tested (10 mg/Kg); format: functional, organism-based; method in brief: as §1
Rattus norvegicus [5] = species on record: Rattus norvegicus; experiment: Antagonistic activity was measured by Rat tail-flick morphine antagonist procedure; unable to achieve satisfactory dose response; format: functional, organism-based; method in brief: as §1

| Structure (SMILES) | AD50 (Rattus norvegicus [1]) | ED50 (Mus musculus [2]) | further results |
| --- | --- | --- | --- |
| CC(=O)C1CC2C3Cc4ccc(O)c5c4C2(CCN3CC2CC2)C(O5)C1=O (stereo not drawn) | 1.3 mg/kg | 4 mg/kg | – |
| COc1ccc2c3c1OC1C(=O)C(C(=O)c4ccc(F)cc4)CC4C(C2)N(CC2CC2)CCC314 (stereo not drawn) | >10 mg/kg | – | ED50 (Mus musculus [3]): inactive |
| CCCCCCC(=O)C1CC2C3Cc4ccc(O)c5c4C2(CCN3CC2CC2)C(O5)C1=O (stereo not drawn) | – | 0.4 mg/kg | AD50 (Rattus norvegicus [4]): inactive |
| CCCCC(=O)C1CC2C3Cc4ccc(OC)c5c4C2(CCN3CC2CC2)C(O5)C1=O (stereo not drawn) | – | > 10 mg/kg | AD50 (Rattus norvegicus [4]): inactive |
| COc1ccc2c3c1OC1C(=O)C(C(C)=O)CC4C(C2)N(C)CCC314 (stereo not drawn) | – | 23.5 mg/kg | – |
| CCC(=O)C1CC2C3Cc4ccc(OC)c5c4C2(CCN3CC2CC2)C(O5)C1=O (stereo not drawn) | 6.5 mg/kg | > 10 mg/kg | – |
| COc1ccc2c3c1O[C@H]1C(=O)CC[C@H]4[C@@H](C2)N(C)CC[C@]314 [HYDROCODONE] | – | 1.06 mg/kg | – |
| COc1ccc2c3c1OC1C(=O)CCC4C(C2)N(CC2CC2)CCC314 (stereo not drawn) | 3.4 mg/kg | 17 mg/kg | – |
| CCC(=O)C1CC2C3Cc4ccc(O)c5c4C2(CCN3CC2CC2)C(O5)C1=O (stereo not drawn) | 0.52 mg/kg | – | ED50 (Mus musculus [3]): inactive |
| CCCC(=O)C1CC2C3Cc4ccc(O)c5c4C2(CCN3C)C(O5)C1=O (stereo not drawn) | – | 5.2 mg/kg | – |
| CCCCCC(=O)C1CC2C3Cc4ccc(O)c5c4C2(CCN3CC2CC2)C(O5)C1=O (stereo not drawn) | 22 mg/kg | – | – |
| CCCCC(=O)C1CC2C3Cc4ccc(O)c5c4C2(CCN3CC2CC2)C(O5)C1=O (stereo not drawn) | 3.3 mg/kg | – | – |
| O=C1CCC2C3Cc4ccc(O)c5c4C2(CCN3CC2CC2)C1O5 (stereo not drawn) | 0.19 mg/kg | 1.3 mg/kg | – |
| COc1ccc2c3c1OC1C(=O)C(C(C)=O)CC4C(C2)N(CC2CC2)CCC314 (stereo not drawn) | >10 mg/kg | > 10 mg/kg | – |
| CCCC(=O)C1CC2C3Cc4ccc(OC)c5c4C2(CCN3C)C(O5)C1=O (stereo not drawn) | – | – | ED50 (Mus musculus [3]): inactive |
| CN1CC[C@]23c4c5ccc(O)c4O[C@H]2[C@@H](O)C=C[C@H]3[C@H]1C5 [MORPHINE] | – | 0.79 mg/kg | – |
| O=C(c1ccccc1)C1CC2C3Cc4ccc(O)c5c4C2(CCN3CC2CC2)C(O5)C1=O (stereo not drawn) | 0.24 mg/kg | – | – |
| CO[C@@]12CC[C@@]3(C[C@@H]1[C@](C)(O)C(C)(C)C)[C@H]1Cc4ccc(O)c5c4[C@@]3(CCN1CC1CC1)[C@H]2O5 [BUPRENORPHINE] | – | 0.13 mg/kg | AD50 (Rattus norvegicus [5]): unable to achieve satisfactory dose response |
| COc1ccc2c3c1OC1C(=O)C(C(=O)c4ccccc4)CC4C(C2)N(CC2CC2)CCC314 (stereo not drawn) | 8 mg/kg | – | – |
| COc1ccc2c3c1OC1C(=O)C(C(=O)C(C)C)CC4C(C2)N(CC2CC2)CCC314 (stereo not drawn) | 2.8 mg/kg | – | – |
| CC(C)(C)CC(=O)C1CC2C3Cc4ccc(O)c5c4C2(CCN3CC2CC2)C(O5)C1=O (stereo not drawn) | >10 mg/kg | – | ED50 (Mus musculus [3]): inactive |
| CCCCCC(=O)C1CC2C3Cc4ccc(OC)c5c4C2(CCN3C)C(O5)C1=O (stereo not drawn) | – | 4 mg/kg | – |
| CCCC(=O)C1CC2C3Cc4ccc(OC)c5c4C2(CCN3CC2CC2)C(O5)C1=O (stereo not drawn) | 8.1 mg/kg | 2.8 mg/kg | – |
| CCCCCC(=O)C1CC2C3Cc4ccc(OC)c5c4C2(CCN3CC2CC2)C(O5)C1=O (stereo not drawn) | – | – | AD50 (Rattus norvegicus [4]): inactive |
| CN1CC[C@]23c4c5ccc(O)c4O[C@H]2C(=O)CC[C@H]3[C@H]1C5 [HYDROMORPHONE] | – | 0.08 mg/kg | – |
| CCCCCCC(=O)C1CC2C3Cc4ccc(OC)c5c4C2(CCN3CC2CC2)C(O5)C1=O.Cl (stereo not drawn) | >10 mg/kg | > 10 mg/kg | – |
| CC(C)C(=O)C1CC2C3Cc4ccc(O)c5c4C2(CCN3CC2CC2)C(O5)C1=O (stereo not drawn) | 0.81 mg/kg | – | – |
| O=C(c1ccc(F)cc1)C1CC2C3Cc4ccc(O)c5c4C2(CCN3CC2CC2)C(O5)C1=O (stereo not drawn) | ~10 mg/kg | > 10 mg/kg | – |
| CCCC(=O)C1CC2C3Cc4ccc(O)c5c4C2(CCN3CC2CC2)C(O5)C1=O (stereo not drawn) | 2.6 mg/kg | – | – |
